In one assay the test system is Aspergillus fumigatus. The experiment in a line: In vitro antifungal activity against Aspergillus fumigatus. Type of assay: functional. In a few lines:
(§1)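 Clinical isolates kept on Sabouraud's dextrose agar at 28 °C. Inocula at 1 × 10^5 CFU/mL: C. albicans yeast cells grown 48 h in Sabouraud's dextrose broth; A. fumigatus and T. asteroides conidia grown 14 days in that broth with 0.1% Tween 80. Microtiter twofold dilution in Sabouraud's dextrose broth, 100 to […] µg/mL, methanol ≤2%. Sealed, 37 °C, 48 h. MIC is the lowest concentration without visible growth.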

A further assay deals with Candida albicans. Briefly: In vitro antifungal activity against Candida albicans. Type of assay: functional. In a few lines:
as §1

For a further assay, the system named is Trichophyton benhamiae. Briefly: In vitro antifungal activity against Trichophyton asteroides. Format: functional, tricophyton asteroides. In a few lines:
as §1

We go through two compounds from ChEMBL document CHEMBL1121767, “Synthesis and in vitro antimicrobial property of o-carborane derivatives” (1981).

≈ marks a conversion by molar mass, not a printed value. Bounds are passed on as bounds.

Usually MIC stands for the lowest concentration that inhibits growth of the organism. A higher MIC goes with a need for much substance. With `C[C@@H]1[C@H](O)[C@@H](C)/C=C/C=C/C=C/C=C/C=C/C=C/C=C/[C@H](O[C@@H]2O[C@H](C)[C@@H](O)[C@H](N)[C@@H]2O)C[C@@H]2O[C@](O)(C[C@@H](O)C[C@@H](O)[C@H](O)CC[C@@H](O)C[C@@H](O)CC(=O)O[C@H]1C)C[C@H](O)[C@H]2C(=O)O` [AMPHOTERICIN B], the minimal inhibitory concentration (MIC) in the assay with Aspergillus fumigatus stood at 3.1 µg/mL (≈ 3.35 µM); against Candida albicans it was 1.6 µg/mL (≈ 1.73 µM); against Trichophyton benhamiae it was 3.1 µg/mL (≈ 3.35 µM).
For `Clc1ccccc1C(c1ccccc1)(c1ccccc1)n1ccnc1` [CLOTRIMAZOLE], the minimal inhibitory concentration (MIC) against Aspergillus fumigatus is 3.1 µg/mL (≈ 8.99 µM); against Candida albicans, 3.1 µg/mL (≈ 8.99 µM); in the assay on Trichophyton benhamiae it was < 0.1 µg/mL.
